Assay results of several laboratories.
Target: Casein kinase I isoform alpha (CSNK1A1, Homo sapiens, UniProt P48729)

O=c1[nH]c2ccccc2n1C1CCN(Cc2ccc(-c3[nH]c4cc5ncnc5cc4nc3-c3ccccc3)cc2)CC1 — remaining signal (cell-free assay; 0.5 µM): 96%
Cc1nn(C)cc1-c1nc2c(N3CCN(Cc4ccc(Cl)cc4)CC3)c(Cl)cnc2[nH]1 — remaining binding (binding; competition with immobilised ligand; 1 µM): 77%
Cn1cncc1[C@](O)(COc1ccc(C#N)cc1-c1ccc(OC(F)(F)F)cc1)c1ccc(C#N)cc1 — remaining binding (cell-free assay; competition with immobilised ligand; 1 µM): 100%
Cn1cc(-c2cc(F)cc(N3CCn4c(cc5c4CCCC5)C3=O)c2CO)cc(Nc2ccc(N3CCN(C4COC4)CC3)cn2)c1=O — inhibition (enzyme activity; inhibitor; 0.1 µM): 4%
COc1ncccc1-c1cnn2ccc(N3CCN(C(=O)OC(C)C)CC3)nc12 — remaining binding (binding; competition with immobilised ligand; 1 µM): 100%
N#CC1(c2ccccn2)CCN(Cc2cc(C(=O)O)c(=O)n3ccccc23)CC1 — remaining binding (cell-free assay; competition with immobilised ligand; 1 µM): 100%
Cn1cc(-c2cccc(N3CCc4c(sc5c4CC(C)(C)C5)C3=O)c2CO)cc(Nc2ccncn2)c1=O — inhibition (enzyme activity; inhibitor; 1 µM): 6%
Nc1ncc(-c2nc(N3CCOCC3)nc(N3CCOCC3)n2)c(C(F)F)n1 — remaining binding (binding; competition with immobilised ligand; 10 µM): 72%
